Experimental data pooled from the literature.
Compare with care: the assays were run in different laboratories.
Target: Mitogen-activated protein kinase 7 (MAPK7, Homo sapiens, UniProt Q13164)

Structure (SMILES) | assay | test system | setting | endpoint | value
COc1cccc2c(NCc3ccccc3)nc(-n3c(N)nc4ccccc43)nc12 | target engagement in cells, inhibitor, chemoproteomics | – | 20 mM | inhibition | -14.3%
COc1ccc2c(c1)O[C@@H](c1ccc(OC)c(OC)c1)C[C@H]2NC(=O)C1(c2ccc3c(c2)OC(F)(F)O3)CC1 | cell-free assay, competition with immobilised ligand | – | 1 µM | remaining binding | 100%
FC(F)(F)Oc1cccc(-c2cnc3ccc(-c4ccncc4)nn23)c1 | enzyme activity, inhibitor, radiometric | – | 5 µM | activity vs control | 56%
Cc1sc(C(=O)NC2COC2)cc1-n1cc(NC(=O)Nc2c(F)cccc2Cl)cn1 | enzyme activity, inhibitor | – | 10 µM | remaining activity | 95.7%
c1ccc(CNc2nc(N3CCOc4ccccc43)nc3c2CCCC3)cc1 | target engagement in cells, inhibitor, chemoproteomics | – | 20 mM | inhibition | -6.4%
CC/C(=N\NC(=O)NCc1cccc(O)c1)c1ccc(O)c(C)c1O | enzyme activity, inhibitor | – | 0.1 µM | inhibition | -1.7%
O=C(Nc1ccc(Oc2ccc(F)cc2)cc1)N1CCc2ncccc2[C@H]1c1ccc(F)cc1 | cell-free assay, competition with immobilised ligand | – | 1 µM | remaining binding | 96%
CC(C)(C)c1nc(-c2cccc(NS(=O)(=O)c3c(F)cccc3F)c2F)c(-c2ccnc(N)n2)s1 | enzyme activity, inhibitor, radiometric | – | 1 µM | remaining activity | 74%
Cc1nc(N2CC[C@@H](O)C2)ncc1-c1cc(C(F)(F)F)cc2[nH]ncc12 | binding, competition with immobilised ligand | – | 1 µM | remaining binding | 83%
CC(C)(O)[C@H]1CC[C@H](Nc2ccc3ncc(-c4cccc(C(F)(F)F)c4)n3n2)CC1 | enzyme activity, inhibitor | – | 1 µM | remaining activity | 98.9%
COc1cc(/C=C/C(=O)CC(=O)/C=C/c2ccc(O)c(OC)c2)ccc1O | enzyme activity, inhibitor | – | 1 µM | activity vs control | 62%
COc1cc(Nc2cnc(C#N)c(O[C@H](C)CN(C)C)n2)ncc1-c1cnn(C)c1 | enzyme activity, inhibitor, radiometric | – | 10 µM | remaining activity | 85%
CNc1cc(Oc2cc(C(=O)Nc3cc(N4CCN(C)CC4)cc(C(F)(F)F)c3)ccc2C)ncn1 | target engagement in cells, inhibitor, chemoproteomics | Huh-7 | 1 µM | inhibition | -24.1%
